Measured values: paper PMC6218153 (Journal of Alzheimer's Disease Reports, 2018)
Where no end group is shown, it is not given here.

Test: PK study in plasma and CSF after single IV, SC or IN dose
Type: in vivo, rat
Outline: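 Cannulated rats (jugular vein, intracisternal; n = 6/route) received a single dose in PBS: IV or SC ~11 mg/kg over 1 min, or IN ~5.5 mg/kg, 10 μL per nostril at 6-min intervals over 18 min. K2EDTA plasma was taken pre-dose to 165 min and CSF pre-dose to 150/180 min. LC/MS/MS (ESI+, 1007.55 > 876.35) with noncompartmental PK; CL = Dose/AUC. CSF ratio = dose-normalised CSF AUC relative to IV.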

[1] = rat, in vivo, 5.5 mg/kg, IN 5.5 mg/kg, CSF
[2] = rat, in vivo, inhaled or intranasal, 5.5 mg/kg, IN 5.5 mg/kg, plasma
[3] = rat, in vivo, sc, 11 mg/kg, SC 11 mg/kg, CSF
[4] = rat, in vivo, sc, 11 mg/kg, SC 11 mg/kg, plasma

DEEEDEEL [P8, DEEEDEEL]
P8 concentration in plasma (IV 11.0 mg/kg single dose, 130 min, Rat 1): 42.0 ng/mL
P8 concentration in plasma (IV 11.0 mg/kg single dose, 130 min, Rat 2): 18.3 ng/mL
P8 concentration in plasma (IV 11.0 mg/kg single dose, 130 min, Rat 3): 20.7 ng/mL
P8 concentration in CSF (IV 11.0 mg/kg single dose, 150 min, Rat 1): 4.88 ng/mL
P8 concentration in CSF (IV 11.0 mg/kg single dose, 150 min, Rat 2): 4.30 ng/mL
P8 concentration in CSF (IV 11.0 mg/kg single dose, 150 min, Rat 3): 3.57 ng/mL
P8 concentration in plasma (IV 11.0 mg/kg single dose, 165 min, Rat 1): 18.9 ng/mL
P8 concentration in plasma (IV 11.0 mg/kg single dose, 165 min, Rat 3): 9.72 ng/mL
P8 concentration in CSF (IV 11.0 mg/kg single dose, 180 min, Rat 1): 4.11 ng/mL
P8 concentration in CSF (IV 11.0 mg/kg single dose, 180 min, Rat 3): 1.06 ng/mL
P8 concentration in CSF (SC 11.0 mg/kg single dose, 10 min, Rat 1): 7.06 ng/mL
P8 concentration in CSF (SC 11.0 mg/kg single dose, 10 min, Rat 2): 22.6 ng/mL
P8 concentration in CSF (SC 11.0 mg/kg single dose, 10 min, Rat 3): 1.75 ng/mL
P8 concentration in CSF (SC 11.0 mg/kg single dose, 30 min, Rat 1): 25.2 ng/mL
P8 concentration in CSF (SC 11.0 mg/kg single dose, 30 min, Rat 2): 12.8 ng/mL
P8 concentration in CSF (SC 11.0 mg/kg single dose, 30 min, Rat 3): 8.03 ng/mL
P8 concentration in CSF (SC 11.0 mg/kg single dose, 60 min, Rat 1): 26.5 ng/mL
P8 concentration in CSF (SC 11.0 mg/kg single dose, 60 min, Rat 2): 17.1 ng/mL
P8 concentration in CSF (SC 11.0 mg/kg single dose, 60 min, Rat 3): 10.3 ng/mL
P8 concentration in plasma (SC 11.0 mg/kg single dose, 70 min, Rat 2): 4,150 ng/mL
P8 concentration in plasma (SC 11.0 mg/kg single dose, 70 min, Rat 3): 1,220 ng/mL
P8 concentration in plasma (SC 11.0 mg/kg single dose, 90 min, Rat 1): 2,600 ng/mL
P8 concentration in plasma (SC 11.0 mg/kg single dose, 90 min, Rat 2): 3,570 ng/mL
P8 concentration in plasma (SC 11.0 mg/kg single dose, 90 min, Rat 3): 908 ng/mL
P8 concentration in CSF (SC 11.0 mg/kg single dose, 100 min, Rat 1): 21.6 ng/mL
P8 concentration in CSF (SC 11.0 mg/kg single dose, 100 min, Rat 2): 16.3 ng/mL
P8 concentration in CSF (SC 11.0 mg/kg single dose, 100 min, Rat 3): 8.31 ng/mL
P8 concentration in plasma (SC 11.0 mg/kg single dose, 110 min, Rat 1): 2,120 ng/mL
P8 concentration in plasma (SC 11.0 mg/kg single dose, 110 min, Rat 2): 2,410 ng/mL
P8 concentration in plasma (SC 11.0 mg/kg single dose, 110 min, Rat 3): 804 ng/mL
P8 concentration in plasma (SC 11.0 mg/kg single dose, 130 min, Rat 1): 1,870 ng/mL
P8 concentration in plasma (SC 11.0 mg/kg single dose, 130 min, Rat 2): 3,030 ng/mL
P8 concentration in plasma (SC 11.0 mg/kg single dose, 130 min, Rat 3): 619 ng/mL
P8 concentration in CSF (SC 11.0 mg/kg single dose, 150 min, Rat 1): 11.8 ng/mL
P8 concentration in CSF (SC 11.0 mg/kg single dose, 150 min, Rat 2): 10.7 ng/mL
P8 concentration in CSF (SC 11.0 mg/kg single dose, 150 min, Rat 3): 5.71 ng/mL
P8 concentration in plasma (SC 11.0 mg/kg single dose, 165 min, Rat 1): 1,010 ng/mL
P8 concentration in plasma (SC 11.0 mg/kg single dose, 165 min, Rat 2): 1,600 ng/mL
P8 concentration in plasma (SC 11.0 mg/kg single dose, 165 min, Rat 3): 356 ng/mL
mean plasma exposure, SC relative to IN, corrected for dose (rat): 25 fold
percent of dose absorbed, SC relative to IN (rat): 25 fold
ratio or relative % F across the blood-brain barrier, % of the plasma concentrations (rat): < 1%
CSF Ratio (dose normalized CSF AUC of route / of IV dose) (rat, IN 5.5 mg/kg): 0.10±0.092
Plasma: CSF Ratio (AUC) (rat, IN 5.5 mg/kg): 0.041±0.041
Plasma: CSF Ratio (Cmax) (rat, IN 5.5 mg/kg): 0.064±0.093
Tmax (rat, IN 5.5 mg/kg, CSF): 27 ± 29 min
CSF exposure as % of plasma exposure (rat, IV): about 0.5%
Plasma: CSF Ratio (AUC) (rat, IV 11 mg/kg): 0.0052±0.0015
peak CSF Cmax (rat, IV 11 mg/kg, CSF, at the 10-min time point (first time point)): 65.6 ng/mL
t1/2 (rat, IV 11 mg/kg, plasma, terminal, 11 mg/kg): 21.9 ± 8.18 min
clearance as share of hepatic liver blood flow (rat, IV, based on a 70 mL/min/kg estimate): about 25%
CSF exposure as % of plasma exposure (rat, SC): about 0.5%
CSF Ratio (dose normalized CSF AUC of route / of IV dose) (rat, SC 11 mg/kg): 0.72±0.29
Plasma: CSF Ratio (AUC) (rat, SC 11 mg/kg): 0.0055±0.00054
Plasma: CSF Ratio (Cmax) (rat, SC 11 mg/kg): 0.0037±0.0005
AUC [1]: 5.5 ng·h/mL
Cmax [1]: 12.4 ± 17.7 ng/mL
Tmax (rat, in vivo, 5.5 mg/kg, Tmax, IN 5.5 mg/kg, CSF): 26.7 min
bioavailability (rat, in vivo, inhaled or intranasal, 5.5 mg/kg): 2.8 ± 0.88%
AUC [2]: 146 ng·h/mL
Cmax [2]: 197 ± 62.7 ng/mL
Tmax (rat, in vivo, inhaled or intranasal, 5.5 mg/kg, Tmax, IN 5.5 mg/kg, plasma): 5 min
Vd (rat, in vivo, iv, 11 mg/kg): 0.546 ± 0.306 L/kg
clearance (rat, in vivo, iv, 11 mg/kg): 17.6 ± 5.65 mL/min/kg
AUC (rat, in vivo, iv, 11 mg/kg, IV 11 mg/kg, CSF): 54.5 ng·h/mL
AUC (rat, in vivo, iv, 11 mg/kg, IV 11 mg/kg, plasma): 11300 ng·h/mL
half-life (rat, in vivo, iv, 11 mg/kg, t1/2, rat, IV 11 mg/kg, plasma, terminal): 22 ± 8.2 min
bioavailability (rat, in vivo, sc, 11 mg/kg): 65 ± 21%
AUC [3]: 39.7 ng·h/mL
AUC [4]: 7380 ng·h/mL
Cmax [3]: 19.8 ± 8.46 ng/mL
Cmax [4]: 5390 ng/mL
Tmax (rat, in vivo, sc, 11 mg/kg, Tmax, SC 11 mg/kg, CSF): 43 min
Tmax (rat, in vivo, sc, 11 mg/kg, Tmax, SC 11 mg/kg, plasma): 25 min
